The results in this text go back to ChEMBL document CHEMBL1139309, “Novel fluorinated pseudopeptides as proteasome inhibitors” (Bioorg Med Chem Lett, 2009).

The species entered for test [1] is Oryctolagus cuniculus. As to the kind of experiment: (§1) Inhibition of post-acid activity of rabbit 20S proteasome. Summed up:
(§2)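 Rabbit 20S proteasome was run at 37 °C, pH 7.5, for 45 min, with and without compound (0.1–200 µM). Fluorogenic substrates were Suc-LLVY-AMC for chymotrypsin-like activity and Z-LLE-βNA for post-acid activity. Buffer was 20 mM Tris, 1 mM DTT, 10% glycerol and 0.02% (w/v) SDS. IC50 or % inhibition at 100 µM is the mean of three experiments.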

For test [2], the species on record is Oryctolagus cuniculus. The test can be described thus: (§3) Inhibition of chymotrypsin-like activity of rabbit 20S proteasome. Summed up:
as §2

For test [3], the target named is T1, Calpain-1 catalytic subunit (Homo sapiens) (UniProt P07384).
T1 sequence (whole entry): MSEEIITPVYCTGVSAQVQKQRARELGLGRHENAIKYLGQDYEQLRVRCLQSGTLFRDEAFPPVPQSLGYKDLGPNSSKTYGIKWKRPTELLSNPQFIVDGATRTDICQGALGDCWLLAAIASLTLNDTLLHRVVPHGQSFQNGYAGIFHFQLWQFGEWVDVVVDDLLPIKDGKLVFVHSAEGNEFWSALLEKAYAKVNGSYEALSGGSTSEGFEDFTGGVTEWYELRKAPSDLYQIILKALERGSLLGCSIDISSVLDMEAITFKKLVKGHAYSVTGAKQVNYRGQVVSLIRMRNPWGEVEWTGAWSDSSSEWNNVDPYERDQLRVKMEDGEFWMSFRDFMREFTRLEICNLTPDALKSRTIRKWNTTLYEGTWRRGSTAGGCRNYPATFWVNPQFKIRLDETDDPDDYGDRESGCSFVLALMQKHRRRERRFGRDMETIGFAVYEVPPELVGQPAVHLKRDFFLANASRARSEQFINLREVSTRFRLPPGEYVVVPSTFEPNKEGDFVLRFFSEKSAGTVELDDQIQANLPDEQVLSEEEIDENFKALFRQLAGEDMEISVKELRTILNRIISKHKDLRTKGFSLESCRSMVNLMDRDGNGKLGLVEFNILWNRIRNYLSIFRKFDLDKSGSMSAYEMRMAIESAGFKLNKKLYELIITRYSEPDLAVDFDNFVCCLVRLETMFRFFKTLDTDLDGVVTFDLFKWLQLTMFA
As to the kind of experiment: Inhibition of calpain 1. Summed up: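 Purified calpain I was assayed at 37 °C with Suc-LLVY-AMC substrate in 50 mM Tris–HCl (pH 7.2), 10 mM DTT and 2 mM CaCl2.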

Test [4] can be described thus: as §1. The arrangement: species or system Oryctolagus cuniculus. The method, boiled down:
as §2

Test [5] has as its target Cathepsin B (Homo sapiens) (UniProt P07858). As to the kind of experiment: Inhibition of CTSB. Summed up: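 Cathepsin B was assayed at 37 °C using Z-RR-AMC substrate in 352 mM KH2PO4 (pH 6), 48 mM NaHPO4, 1 mM EDTA and 1 mM DTT.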
Test [6] can be described thus: as §3. The arrangement: species or system Oryctolagus cuniculus. The method, boiled down:
as §2

Test [7] is filed under the species Oryctolagus cuniculus. The test can be described thus: Inhibition of trypsin-like activity of rabbit 20S proteasome at 100 uM. The method, boiled down:
(§4)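 Trypsin-like activity of rabbit 20S proteasome was followed by Boc-LRR-AMC hydrolysis over 45 min at 37 °C, with and without compound (0.1–200 µM). Buffer was pH 7.5 20 mM Tris, 1 mM DTT and 10% glycerol, with no SDS. Values are IC50 or % inhibition at 100 µM, as means of three experiments.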

Test [8] in a line: (§5) Inhibition of trypsin-like activity of rabbit 20S proteasome. The arrangement: species or system Oryctolagus cuniculus. The method, boiled down: as §4
In test [9] the test system is HeLa. As to the kind of experiment: Inhibition of chymotrypsin-like activity of 20S proteasome in human HeLa cells at 50 uM after 1.5 hrs by chemiluminescent assay.
The species entered for test [10] is Oryctolagus cuniculus. The description is as §5. Summed up: as §4

The source made the active and inactive calls. No cut-off for these calls is given here.

Turning to `COC(=O)[C@H](Cc1ccccc1)NC(=O)CC(NNC(=O)[C@H](CCCCNC(=O)OCc1ccccc1)NC(=O)OC(C)(C)C)C(F)(F)F` (mixture of isomers), the outcome in test [1] and in test [2] was inactive.

By IC50 is commonly meant the midpoint of a concentration-inhibition curve. The term inhibition denotes the percentage by which the read-out fell short of the control. High values mean a response far below the control, low ones a response near the control. Take `COC(=O)[C@H](Cc1ccccc1)NC(=O)CC(NNC(=O)[C@H](CCCCN)NC(=O)OC(C)(C)C)C(F)(F)F` (mixture of isomers): the outcome in [3] and in test [5] was inactive. Also, the IC50 was 6 µM in test [4] and 32 µM in test [6]. This compound also came in with an inhibition in test [7] of 30%.

Regarding `COC(=O)[C@H](Cc1ccccc1)NC(=O)CC(NNC(=O)[C@H](CCCCN)NC(=O)Cc1cccc(Oc2ccccc2)c1)C(F)(F)F` (mixture of isomers), the outcome in [3] and in test [5] was inactive. The half-maximal inhibitory concentration (IC50) in test [4] was 2.7 µM; in test [6], 1.6 µM; in test [8], 8.4 µM. In test [9], the inhibition was 20%.

Regarding `COC(=O)[C@H](Cc1ccccc1)NC(=O)CC(NNC(=O)Cc1cccc(Oc2ccccc2)c1)C(F)(F)F` (mixture of isomers), the outcome in [1] and in test [10] was inactive.

For `COC(=O)[C@H](Cc1ccccc1)NC(=O)CC(NNC(=O)[C@@H](N)CCCCNC(=O)OCc1ccccc1)C(F)(F)F` (mixture of isomers), the outcome in test [3], in [1] and in test [5] was inactive. The IC50 stood at 5.9 µM in test [6] and 4.4 µM in [8].

On to `COC(=O)[C@H](Cc1ccccc1)NC(=O)CC(NNC(=O)[C@H](Cc1ccc(OC)c(OC)c1)NC(=O)Cc1cccc(Oc2ccccc2)c1)C(F)(F)F` (mixture of isomers), for which the half-inhibitory concentration (IC50) in test [4] came out at 72 µM; in test [6], 85 µM.

`COC(=O)[C@H](Cc1ccccc1)NC(=O)CC(NNC(=O)[C@H](CCCCNC(=O)OCc1ccccc1)NC(=O)Cc1cccc(Oc2ccccc2)c1)C(F)(F)F` (mixture of isomers) gave an IC50 in test [4] of 200 µM. For the same compound, the outcome in test [2] and in test [10] was inactive.
